Measured values from ChEMBL document CHEMBL1144563 (Bioorg Med Chem, 2007).

Key:
[1] = Displacement of [3H]epibatidine from nAChRalpha, beta in rat cerebral cortex; format: tissue-based
Summary of the method: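 Washed male rat cerebral cortex homogenate, 3 mg wet weight, in 50 mM Tris pH 7.4 with NaCl, KCl, CaCl2 and MgCl2. 0.5 nM [3H]epibatidine with 10–12 compound concentrations, 1% DMSO final; 300 μM (–)-nicotine defined nonspecific binding. Incubated 4 h at room temperature, then filtered on PEI-soaked GF/B and counted. Nonlinear fit, at least three experiments.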

Mus musculus [2] = test: Antagonism of nicotine-induced seizures in ICR mouse at 50 mg/kg, sc; format: functional; parameters: scale not given: the % may be the effect or the level left; conditions: route subcutaneous
Summary of the method: (§1)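 Mice given saline or analog s.c. 10 min before nicotine. Percentage of animals seizing recorded. Dose-response from at least 4 doses with at least 8 mice per dose; AD50 with confidence limits, or % effect at highest dose.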

Mus musculus [3] = test: Antagonism of nicotine-induced antinociceptive effect in mouse at 30 mg/kg, sc by tail flick assay; format: functional; parameters: scale not given: the % may be the effect or the level left; conditions: route subcutaneous
Summary of the method: (§2)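 Mice given saline or analog s.c. at varied times before nicotine; tail-flick tested 5 min after nicotine. Baseline latency 2–4 s, cutoff 10 s. %MPE = (test−control)/(10−control)×100. 8–12 mice per dose, at least 4 doses; AD50 with confidence limits from dose-response, or % effect at top dose.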

Mus musculus [4] = test: Antagonism of nicotine-induced effect in mouse at 30 mg/kg, sc by hot plate assay; format: functional; parameters: scale not given: the % may be the effect or the level left; conditions: route subcutaneous
Summary of the method: (§3)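 Hot plate held at 55.0 C, mice in a 10 cm glass cylinder. Two control latencies taken at least 10 min apart (normal 8–12 s). Latency scored at jump or paw lick. %MPE = (test−control)/(40−control)×100. Analog given s.c. before nicotine; at least 8 mice per dose; % effect at highest dose.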

[5] = target: Neuronal acetylcholine receptor subunit alpha-7 (Rattus norvegicus, UniProt Q05941); test: Displacement of [125I]iodoMLA from alpha-7 nAChR in rat cerebral cortex; format: tissue-based
Mus musculus [6] = test: Antagonism of nicotine-induced seizures in sc dosed ICR mouse; format: functional; summary of the method: as §1
Mus musculus [7] = test: Antagonism of nicotine-induced antinociceptive effect in sc dosed mouse by tail flick assay; format: functional; summary of the method: as §2
Mus musculus [8] = test: Antagonism of nicotine-induced effect in mouse at 20 mg/kg, sc by hot plate assay; format: functional; parameters: scale not given: the % may be the effect or the level left; conditions: route subcutaneous; summary of the method: as §3

Neuronal acetylcholine receptor subunit alpha-7, sequence (Q05941 whole entry): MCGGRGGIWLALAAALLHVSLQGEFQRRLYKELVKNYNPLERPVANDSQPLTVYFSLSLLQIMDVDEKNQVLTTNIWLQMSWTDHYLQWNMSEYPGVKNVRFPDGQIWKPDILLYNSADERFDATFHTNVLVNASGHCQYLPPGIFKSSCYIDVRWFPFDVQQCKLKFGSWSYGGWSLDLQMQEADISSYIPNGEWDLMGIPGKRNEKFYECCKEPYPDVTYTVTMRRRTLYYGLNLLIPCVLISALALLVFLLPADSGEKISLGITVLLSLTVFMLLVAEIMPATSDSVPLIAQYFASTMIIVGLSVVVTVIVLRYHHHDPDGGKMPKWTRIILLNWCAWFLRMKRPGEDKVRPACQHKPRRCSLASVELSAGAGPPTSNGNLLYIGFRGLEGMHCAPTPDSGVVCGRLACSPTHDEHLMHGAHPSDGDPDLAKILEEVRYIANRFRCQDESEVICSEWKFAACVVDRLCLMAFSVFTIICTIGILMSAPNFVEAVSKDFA

SMILES	Ki [1]	Activity (Mus musculus [2])	Activity (Mus musculus [3])	Activity (Mus musculus [4])	Ki [5]	AD50 (Mus musculus [6])	AD50 (Mus musculus [7])	Activity (Mus musculus [8])
CCN1C[C@]2(COC(=O)c3ccccc3N3C(=O)C[C@@H](C)C3=O)CC[C@H](OC)[C@@]34[C@@H]5C[C@H]6[C@H](OC)[C@@H]5[C@](O)(C[C@@H]6OC)[C@](O)([C@@H](OC)[C@H]23)[C@@H]14	0.352 µM	40%	10%	0%				
CCN1C[C@]2(COC(=O)c3ccccc3N3C(=O)CC(C)(C)C3=O)CC[C@H](OC)C34C2[C@H](OC)[C@](O)(C13)[C@@]1(O)C[C@H](OC)[C@H]2C[C@@H]4[C@@H]1[C@H]2OC	0.602 µM				0.00178 µM	10 mg/kg	1.8 mg/kg	13%
CCN1C[C@]2(COC(=O)c3ccccc3N3C(=O)C(C)[C@H](C)C3=O)CC[C@H](OC)C34C2[C@H](OC)[C@](O)(C13)[C@@]1(O)C[C@H](OC)[C@H]2C[C@@H]4[C@@H]1[C@H]2OC (stereo partly drawn)	0.321 µM	0%			0.00246 µM		7 mg/kg	25%
CCN1C[C@]2(COC(=O)c3ccccc3N3C(=O)C[C@H](C)C3=O)CC[C@H](OC)[C@@]34[C@@H]5C[C@H]6[C@H](OC)[C@@H]5[C@](O)(C[C@@H]6OC)[C@](O)([C@@H](OC)[C@H]23)[C@@H]14 [METHYLLYCACONITINE]	0.739 µM					2 mg/kg	12 mg/kg	15%
